According to ChEMBL document CHEMBL5346953, “Dual Piperidine-Based Histamine H3 and Sigma-1 Receptor Ligands in the Treatment of Nociceptive and Neuropathic Pain” (J Med Chem, 2023):
The source made the active and inactive calls.

Key:
Histamine H3 receptor = Histamine H3 receptor (Homo sapiens, UniProt Q9Y5N1); assay: Inhibition of recombinant human histamine H3 receptor stably expressed in HEK293 cells assessed as increase in cAMP accumulation in presence of forskolin incubated for 30 mins by TR-FRET LANCE assay; assay type: functional, cell-based
Chain of Histamine H3 receptor (Q9Y5N1 whole entry): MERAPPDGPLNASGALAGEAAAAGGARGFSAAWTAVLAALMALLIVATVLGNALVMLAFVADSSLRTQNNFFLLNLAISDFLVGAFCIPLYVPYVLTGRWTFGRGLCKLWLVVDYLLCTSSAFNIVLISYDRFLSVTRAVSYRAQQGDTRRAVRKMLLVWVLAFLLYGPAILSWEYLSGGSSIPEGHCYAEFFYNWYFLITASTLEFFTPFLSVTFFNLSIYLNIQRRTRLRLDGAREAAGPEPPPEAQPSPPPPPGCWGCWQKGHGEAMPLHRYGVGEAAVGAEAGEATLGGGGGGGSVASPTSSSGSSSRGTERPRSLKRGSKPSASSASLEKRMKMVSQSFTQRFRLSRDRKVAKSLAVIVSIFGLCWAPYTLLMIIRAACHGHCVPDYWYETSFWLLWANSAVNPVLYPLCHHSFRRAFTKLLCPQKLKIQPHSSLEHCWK

[1] = Neurotoxicity against mouse assessed as impairment of motor coordination at 15 mg/kg,ip administration at 24 rpm by rotarod test; assay type: toxicity, organism-based; conditions: in vivo
Procedure, shortened: (§1)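 Mice received 15 mg/kg i.p. or vehicle. Motor coordination was then measured as time on the rotarod, at 18 and 24 rpm, with a maximum of 60 s.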

[2] = Neurotoxicity against mouse assessed as sedative effect at 15 mg/kg,ip observed after 30 mins of administration; assay type: toxicity, organism-based; conditions: in vivo, 0.5 h
Procedure, shortened: (§2)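 Spontaneous locomotor activity was recorded in mice after i.p. dosing at 15 or 30 mg/kg, compared with vehicle, as a test of sedation. Analysis was one-way ANOVA. […]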

[3] = Neurotoxicity against mouse assessed as impairment of motor coordination at 15 mg/kg,ip administration at 18 rpm by rotarod test; assay type: toxicity, organism-based; conditions: in vivo; procedure, shortened: as §1
Mus musculus [4] = assay: Antinociceptive activity in loperamide-induced mouse assessed as increase in struggle response latency struggle response latency at 100 ug,ip administration in presence of PRE-084; assay type: functional, organism-based; conditions: dose 100.0 µg
Mus musculus [5] = assay: Antinociceptive activity in mouse assessed as effect on struggle response latency at 100 ug,ip administration; assay type: functional, organism-based; conditions: dose 100.0 µg
Mus musculus [6] = assay: Effect in loperamide-induced antinociception mouse assessed as increase in struggle response latency at ip administration; assay type: functional, organism-based
Mus musculus [7] = assay: Antinociceptive activity in loperamide-induced mouse assessed as increase in struggle response latency struggle response latency at 100 ug,ip administration in presence of naloxone-methiodide; assay type: functional, organism-based; conditions: dose 100.0 µg
Mus musculus [8] = assay: Analgesic activity in CCI-induced neuropathic pain mouse model assessed as effect on tactile allodynia at 5 mg/kg,ip administration measured after 30 to 180 mins by von frey test; assay type: functional, organism-based; conditions: time lower 30.0 min, time upper […]
Procedure, shortened: (§3)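 CCI mice tested 14 days after sciatic nerve injury. Groups received i.p. vehicle or drug at 5, 10 or 15 mg/kg. Baselines were taken before injection, with n = 7–8 per group. Read-outs were von Frey (ipsilateral and contralateral paw) at 30, 90 and 180 min, cold plate at 35, 95 and 185 min, and tail flick at 40, 100 and 190 min. Values are %MPE (mean ± SEM), analysed by one-way ANOVA with Bonferroni post hoc.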

Mus musculus [9] = assay: Antiallodynic activity against oxaliplatin-induced peripheral neuropathy mouse model assessed as increase in pain threshold baseline at early phase at 15 mg/kg,ip followed by oxaliplatin treatment measured after 3 hrs by von frey test; assay type: functional
Procedure, shortened: (§4)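 Mice with oxaliplatin-induced neuropathy were given the drug as a single dose at 5, 10 or 15 mg/kg. Tactile allodynia was measured by von Frey 3 h (early phase) and 7 days (late phase) after neuropathy induction. Thresholds are expressed relative to each group's pre-oxaliplatin baseline.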

Mus musculus [10] = assay: Antinociceptive activity in mouse assessed as effect on struggle response latency at 25 ug,ip administration; assay type: functional, organism-based; conditions: dose 25.0 µg
Mus musculus [11] = assay: Anti-hyperalgesic activity in CCI-induced neuropathic pain mouse model assessed as effect on thermal stimuli at 5 to 15 mg/kg,ip administration measured after 95 mins by cold plate test; assay type: functional, organism-based; conditions: dose 5-15 mg/kg; procedure, shortened: as §3
Mus musculus [12] = assay: Analgesic activity in CCI-induced neuropathic pain mouse model assessed as effect on withdrawal threshold at 15 mg/kg,ip administration measured after 30 mins by von frey test; assay type: functional, organism-based; procedure, shortened: as §3
[13] = Neurotoxicity against mouse assessed as effect in spontaneous locomotor activity by measuring effective dose at ip administration observed after 30 mins; assay type: toxicity, organism-based; conditions: in vivo, 0.5 h; procedure, shortened: as §2
Mus musculus [14] = assay: Antinociceptive activity in loperamide-induced mouse assessed as increase in struggle response latency struggle response latency at 25 ug,ip administration in presence of PRE-084; assay type: functional, organism-based; conditions: dose 25.0 µg
[15] = Neurotoxicity against mouse assessed as reduction in spontaneous locomotor activity at 30 mg/kg,ip observed after 30 mins of administration; assay type: toxicity, organism-based; conditions: in vivo, 0.5 h; procedure, shortened: as §2
Mus musculus [16] = assay: Analgesic activity in CCI-induced neuropathic pain mouse model assessed as effect on spinal response at 10 mg/kg,ip administration measured after 40 mins by tail flick test; assay type: functional, organism-based; procedure, shortened: as §3
Mus musculus [17] = assay: Analgesic activity in CCI-induced neuropathic pain mouse model assessed as increase in mechanical paw withdrawal threshold at 5 mg/kg,ip administration measured after 30 mins by von frey test; assay type: functional, organism-based; procedure, shortened: as §3
[18] = Neurotoxicity against mouse assessed as reduction in spontaneous locomotor activity at 15 mg/kg,ip observed after 30 mins of administration; assay type: toxicity, organism-based; conditions: in vivo, 0.5 h; procedure, shortened: as §2
Mus musculus [19] = assay: Analgesic activity in CCI-induced neuropathic pain mouse model assessed as effect on tactile allodynia at 10 mg/kg,ip administration measured after 30 to 180 mins by von frey test; assay type: functional, organism-based; conditions: time lower 30.0 min, time upper […]; procedure, shortened: as §3
Mus musculus [20] = assay: Analgesic activity in CCI-induced neuropathic pain mouse model assessed as increase in mechanical paw withdrawal threshold at 10 mg/kg,ip administration measured after 90 mins by von frey test; assay type: functional, organism-based; procedure, shortened: as §3
Mus musculus [21] = assay: Antiallodynic activity against oxaliplatin-induced peripheral neuropathy mouse model assessed as increase in pain threshold baseline at early phase at 5 mg/kg,ip followed by oxaliplatin treatment measured after 3 hrs by von frey test; assay type: functional; procedure, shortened: as §4
Mus musculus [22] = assay: Analgesic activity in CCI-induced neuropathic pain mouse model assessed as effect on spinal response at 10 mg/kg,ip administration measured after 100 mins by tail flick test; assay type: functional, organism-based; procedure, shortened: as §3
Mus musculus [23] = assay: Antinociceptive activity in Capsaicin-induced nociceptive mouse model assessed as reduction in biting behavior at 10 to 30 mg/kg,ip administration followed by capsaicin treatment; assay type: functional, organism-based; conditions: dose 10-30 mg/kg
Procedure, shortened: (§5)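 Capsaicin was injected intraplantarly into mice pretreated with 10, 15 or 30 mg/kg, with 1% Tween 80 as vehicle. Licking/biting time was scored for 5 min after injection, with 8–10 mice per group, as mean ± SEM. Analysis was one-way ANOVA with Dunnett's test. ED50 was estimated from the dose–response.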

Mus musculus [24] = assay: Analgesic activity in CCI-induced neuropathic pain mouse model assessed as effect on thermal stimuli at 5 mg/kg,ip administration measured after 185 mins by cold plate test; assay type: functional, organism-based; procedure, shortened: as §3
Mus musculus [25] = assay: Antiallodynic activity against oxaliplatin-induced peripheral neuropathy mouse model assessed as increase in pain threshold baseline at early phase at 10 mg/kg,ip followed by oxaliplatin treatment measured after 3 hrs by von frey test; assay type: functional; procedure, shortened: as §4
Mus musculus [26] = assay: Analgesic activity in CCI-induced neuropathic pain mouse model assessed as effect on withdrawal threshold at 15 mg/kg,ip administration measured after 90 mins by von frey test; assay type: functional, organism-based; procedure, shortened: as §3
Mus musculus [27] = assay: Analgesic activity in CCI-induced neuropathic pain mouse model assessed as effect on thermal stimuli at 10 mg/kg,ip administration measured after 185 mins by cold plate test; assay type: functional, organism-based; procedure, shortened: as §3
Mus musculus [28] = assay: Antiallodynic activity against oxaliplatin-induced peripheral neuropathy mouse model assessed as increase in pain threshold baseline at late phase at 15 mg/kg,ip followed by oxaliplatin treatment measured after 7 days by von frey test; assay type: functional; conditions: time 7 day; procedure, shortened: as §4
Mus musculus [29] = assay: Analgesic activity in CCI-induced neuropathic pain mouse model assessed as effect on withdrawal threshold at 15 mg/kg,ip administration measured after 180 mins by von frey test; assay type: functional, organism-based; procedure, shortened: as §3
Mus musculus [30] = assay: Analgesic activity in CCI-induced neuropathic pain mouse model assessed as increase in mechanical paw withdrawal threshold at 10 mg/kg,ip administration measured after 180 mins by von frey test; assay type: functional, organism-based; procedure, shortened: as §3
Mus musculus [31] = assay: Antinociceptive activity in Capsaicin-induced nociceptive mouse model assessed as reduction in paw licking at 10 to 30 mg/kg,ip administration followed by capsaicin treatment; assay type: functional, organism-based; conditions: dose 10-30 mg/kg; procedure, shortened: as §5
Mus musculus [32] = assay: Antiallodynic activity against oxaliplatin-induced peripheral neuropathy mouse model assessed as increase in pain threshold baseline at late phase at 10 mg/kg,ip followed by oxaliplatin treatment measured after 7 days by von frey test; assay type: functional; conditions: time 7 day; procedure, shortened: as §4
Mus musculus [33] = assay: Analgesic activity in CCI-induced neuropathic pain mouse model assessed as increase in contralateral paw withdrawal threshold at 10 mg/kg,ip administration measured after 90 mins by von frey test; assay type: functional, organism-based; procedure, shortened: as §3
Mus musculus [34] = assay: Antinociceptive activity in loperamide-induced mouse assessed as increase in struggle response latency struggle response latency at 25 ug,ip administration in presence of naloxone-methiodide; assay type: functional, organism-based; conditions: dose 25.0 µg
Mus musculus [35] = assay: Analgesic activity in CCI-induced neuropathic pain mouse model assessed as effect on spinal response at 10 mg/kg,ip administration measured after 190 mins by tail flick test; assay type: functional, organism-based; procedure, shortened: as §3
Mus musculus [36] = assay: Antiallodynic activity against oxaliplatin-induced peripheral neuropathy mouse model assessed as increase in pain threshold baseline at late phase at 5 mg/kg,ip followed by oxaliplatin treatment measured after 7 days by von frey test; assay type: functional; conditions: time 7 day; procedure, shortened: as §4
Mus musculus [37] = assay: Antiallodynic activity against oxaliplatin-induced peripheral neuropathy mouse model assessed as increase in pain threshold baseline at late phase at 5 mg/kg,ip administrated in presence of oxaliplatin measured after 7 days by von frey test; assay type: functional, organism-based; conditions: time 7.0 day; procedure, shortened: as §4
Mus musculus [38] = assay: Analgesic activity in CCI-induced neuropathic pain mouse model assessed as increase in mechanical paw withdrawal threshold at 10 mg/kg,ip administration measured after 30 mins by von frey test; assay type: functional, organism-based; procedure, shortened: as §3
Mus musculus [39] = assay: Analgesic activity in CCI-induced neuropathic pain mouse model assessed as effect on thermal stimuli at 5 to 15 mg/kg,ip administration measured after 35 mins by cold plate test; assay type: functional, organism-based; conditions: dose 5-15 mg/kg; procedure, shortened: as §3
Mus musculus [40] = assay: Analgesic activity in CCI-induced neuropathic pain mouse model assessed as effect on spinal response at 5 mg/kg,ip administration measured after 40 mins by tail flick test; assay type: functional, organism-based; procedure, shortened: as §3
[41] = Neurotoxicity against mouse assessed as decrease in time spent on rod at 15 mg/kg,ip administration at 18 rpm by rotarod test; assay type: toxicity, organism-based; conditions: in vivo; procedure, shortened: as §1
[42] = Neurotoxicity against mouse assessed as decrease in time spent on rod at 15 mg/kg,ip administration at 24 rpm by rotarod test; assay type: toxicity, organism-based; conditions: in vivo; procedure, shortened: as §1

SMILES: c1ccc(-c2ccc(OCCCN3CCCCCC3)cc2)cc1
- IC50 (Histamine H3 receptor): 83.4 nM
- Activity [1]: Toxic
- Activity [2]: Toxic
- Activity [3]: Toxic

SMILES: Cc1cc(OCCN2CCOCC2)nn1-c1ccc2ccccc2c1
- Activity (Mus musculus [4]): inactive
- Activity (Mus musculus [5]): inactive
- Activity (Mus musculus [6]): Dose-Dependent Effect
- Activity (Mus musculus [7]): inactive

SMILES: N#Cc1ccc(-c2ccc(OCCCN3CCC(c4ccncc4)CC3)cc2)cc1
- Activity (Mus musculus [8]): inactive
- Activity (Mus musculus [9]): 66.6%
- IC50 (Histamine H3 receptor): 215 nM
- Activity (Mus musculus [10]): inactive
- Activity (Mus musculus [11]): Active
- Activity (Mus musculus [12]): inactive
- Activity [1]: Toxic
- ED50 [13]: 21.97 mg/kg
- Activity [3]: Toxic
- Activity (Mus musculus [14]): inactive
- Activity [15]: Toxic
- Activity (Mus musculus [16]): Active
- Activity (Mus musculus [17]): Active
- Activity [18]: Toxic
- Activity (Mus musculus [19]): inactive
- Activity (Mus musculus [20]): Active
- Activity (Mus musculus [21]): 63.5%
- Activity (Mus musculus [22]): Active
- Activity (Mus musculus [23]): Active
- Activity (Mus musculus [24]): Active
- Activity (Mus musculus [25]): 50.4%
- Activity (Mus musculus [6]): Dose-Dependent Effect
- Activity (Mus musculus [26]): Active
- Activity (Mus musculus [27]): Active
- Activity (Mus musculus [28]): 69.3%
- Activity (Mus musculus [29]): inactive
- Activity (Mus musculus [30]): Active
- Activity (Mus musculus [31]): Active
- Activity (Mus musculus [32]): 67.6%
- Activity (Mus musculus [33]): Active
- Activity (Mus musculus [34]): inactive
- Activity (Mus musculus [35]): Active
- Activity (Mus musculus [36]): 77.7%
- Activity (Mus musculus [37]): inactive
- Activity (Mus musculus [38]): Active
- Activity (Mus musculus [39]): Active
- Activity (Mus musculus [40]): Active

SMILES: c1ccc(Nc2ccc(OCCCN3CCCCC3)cc2)cc1
- IC50 (Histamine H3 receptor): 83.7 nM
- Activity [2]: Toxic
- Activity [41]: Toxic
- Activity [42]: Toxic
